Test results: ChEMBL document CHEMBL1821590, “Novel dihydropyrimidines and its pyrazole derivatives: synthesis and pharmacological screening” (Eur J Med Chem, 2011)
Values after ≈ are worked out from the molar mass of the structure shown.

Legend:
Assay type in all cases: functional
Metaphire posthuma [1] = assay: Anthelmintic activity against Pheretima posthuma assessed as time taken for complete parasite paralysis at 0.1% w/v
In short: (§1)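 Earthworms (Pheretima posthuma) exposed to test solutions at 0.1, 0.2 and 0.5% w/v; time in minutes to complete paralysis (worms motionless) recorded. Albendazole as standard. Mean of three determinations ± S.D.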

Metaphire posthuma [2] = assay: Anthelmintic activity against Pheretima posthuma assessed as time taken for parasite death at 0.2% w/v
In short: (§2)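 Earthworms (Pheretima posthuma, spelled Perituma posthuma in text) exposed to test compounds at 0.1, 0.2 and 0.5% w/v. Albendazole served as standard, with an untreated control. Paralysis was recorded as the time until worms became motionless, then time to death was recorded, in minutes. Each value is the mean of three determinations with S.D.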

Candida albicans [3] = assay: Antimicrobial activity against Candida albicans at 100 ug/ml by paper disc method; details: read-out: IZ
In short: (§3)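 Paper disc method against A. niger and C. albicans, with compounds at 25, 50 and 100 µg/mL. Amphotericin-B as standard.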

Escherichia coli [4] = assay: Antimicrobial activity against Escherichia coli at 50 ug/ml by agar plate diffusion technique; details: read-out: IZ
In short: (§4)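 Agar plate diffusion against E. coli, P. aeruginosa, S. aureus and B. subtilis, with compounds at 25, 50 and 100 µg/mL. Streptomycin as standard.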

Bacillus subtilis [5] = assay: Antimicrobial activity against Bacillus subtilis at 100 ug/ml by agar plate diffusion technique; details: read-out: IZ; in short: as §4
Metaphire posthuma [6] = assay: Anthelmintic activity against Pheretima posthuma assessed as time taken for complete parasite paralysis at 0.2% w/v; in short: as §1
Aspergillus niger [7] = assay: Antimicrobial activity against Aspergillus niger at 50 ug/ml by paper disc method; details: read-out: IZ; in short: as §3
Escherichia coli [8] = assay: Antimicrobial activity against Escherichia coli at 100 ug/ml by agar plate diffusion technique; details: read-out: IZ; in short: as §4
Bacillus subtilis [9] = assay: Antimicrobial activity against Bacillus subtilis at 25 ug/ml by agar plate diffusion technique; details: read-out: IZ; in short: as §4
Aspergillus niger [10] = assay: Antimicrobial activity against Aspergillus niger at 25 ug/ml by paper disc method; details: read-out: IZ; in short: as §3
Staphylococcus aureus [11] = assay: Antimicrobial activity against Staphylococcus aureus at 25 ug/ml by agar plate diffusion technique; details: read-out: IZ; in short: as §4
Escherichia coli [12] = assay: Antimicrobial activity against Escherichia coli at 25 ug/ml by agar plate diffusion technique; details: read-out: IZ; in short: as §4
Bacillus subtilis [13] = assay: Antimicrobial activity against Bacillus subtilis at 50 ug/ml by agar plate diffusion technique; details: read-out: IZ; in short: as §4
[14] = Antioxidant activity assessed as inhibition of lipid peroxidation using egg lecithin liposomes incubated for 1 hr
In short: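 Egg lecithin (3 mg/mL, phosphate buffer pH 7.4) sonicated 10 min to form liposomes. Sample or ascorbic acid (12.5–100 µg/mL) added. Peroxidation induced with FeCl3 and L-ascorbic acid, 1 h at 37 °C. Stopped with HCl/TCA/TBA/BHA, boiled 15 min, centrifuged, supernatant read at 532 nm. Triplicate. % inhibition vs control. IC50 derived.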

Metaphire posthuma [15] = assay: Anthelmintic activity against Pheretima posthuma assessed as time taken for parasite death at 0.1% w/v; in short: as §2
Metaphire posthuma [16] = assay: Anthelmintic activity against Pheretima posthuma assessed as time taken for parasite death at 0.5% w/v; in short: as §2
[17] = Antioxidant activity assessed as hydrogen peroxide scavenging activity after 10 mins
In short: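 H2O2 (20 mM) in PBS pH 7.4. 1 mL of sample or ascorbic acid in methanol (12.5–100 µg/mL) added to 2 mL H2O2 solution. A230 read after 10 min. % inhibition = [1 − (Vt/Vc)] × 100. Triplicate, averaged. IC50 derived from % inhibition across concentrations.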

Candida albicans [18] = assay: Antimicrobial activity against Candida albicans at 50 ug/ml by paper disc method; details: read-out: IZ; in short: as §3
Candida albicans [19] = assay: Antimicrobial activity against Candida albicans at 25 ug/ml by paper disc method; details: read-out: IZ; in short: as §3
Staphylococcus aureus [20] = assay: Antimicrobial activity against Staphylococcus aureus at 100 ug/ml by agar plate diffusion technique; details: read-out: IZ; in short: as §4
Metaphire posthuma [21] = assay: Anthelmintic activity against Pheretima posthuma assessed as time taken for complete parasite paralysis at 0.5% w/v; in short: as §1
[22] = Antiinflammatory activity assessed as inhibition of albumin denaturation at 100 ug/ml by UV-visible spectrophotometry
In short: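 Compounds dissolved in minimal DMF, diluted in PBS pH 7.4 (final DMF <2.5%). 1 mL test solution (100 µg/mL) plus 1 mL 1% albumin in PBS, 15 min at 27 ± 1 °C, then heated 10 min at 60 ± 1 °C. After cooling, turbidity read at 660 nm. % inhibition = [(Vt/Vc) − 1] × 100 against a no-drug control. Triplicate, averaged. Diclofenac standard.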

Aspergillus niger [23] = assay: Antimicrobial activity against Aspergillus niger at 100 ug/ml by paper disc method; details: read-out: IZ; in short: as §3
[24] = Antioxidant activity assessed as nitric oxide radical scavenging activity after 150 mins
In short: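 10 mM sodium nitroprusside (4 mL), PBS pH 7.4 (1 mL) and sample or ascorbic acid in DMSO (1 mL, 12.5–100 µg/mL), incubated 150 min at 25 °C. Nitrite detected with sulphanilic acid (5 min) then naphthylethylenediamine (30 min, diffused light). Read at […]. Triplicate. % inhibition = [1 − (Vt/Vc)] × 100. IC50 derived from it.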

Staphylococcus aureus [25] = assay: Antimicrobial activity against Staphylococcus aureus at 50 ug/ml by agar plate diffusion technique; details: read-out: IZ; in short: as §4
[26] = Antioxidant activity assessed as potassium ferricyanide ion reducing power after 20 mins
In short: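 Oyaizu method. Samples or ascorbic acid in DMF (12.5–100 µg/mL) mixed with 0.2 M phosphate buffer pH 6.6 and 1% potassium ferricyanide, 20 min at 50 °C. 10% TCA added, centrifuged. Supernatant mixed with water and 0.1% FeCl3, read at 700 nm. % = [(Vt/Vc) − 1] × 100. IC50 derived.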

Pseudomonas aeruginosa [27] = assay: Antimicrobial activity against Pseudomonas aeruginosa at 50 ug/ml by agar plate diffusion technique; details: read-out: IZ; in short: as §4
Pseudomonas aeruginosa [28] = assay: Antimicrobial activity against Pseudomonas aeruginosa at 100 ug/ml by agar plate diffusion technique; details: read-out: IZ; in short: as §4
Pseudomonas aeruginosa [29] = assay: Antimicrobial activity against Pseudomonas aeruginosa at 25 ug/ml by agar plate diffusion technique; details: read-out: IZ; in short: as §4

Compound: CSc1nc(-c2cccs2)c(C#N)c(=O)n1C
- Time (Metaphire posthuma [1]): 39.78 min
- Time (Metaphire posthuma [2]): 47.82 min
- zone of inhibition at 100 µg/mL (Candida albicans [3]): 21.8 mm
- zone of inhibition at 50 µg/mL (Escherichia coli [4]): 6.29 mm
- zone of inhibition at 100 µg/mL (Bacillus subtilis [5]): 18.5 mm
- Time (Metaphire posthuma [6]): 38.48 min
- zone of inhibition at 50 µg/mL (Aspergillus niger [7]): 15.6 mm
- zone of inhibition at 100 µg/mL (Escherichia coli [8]): 8.78 mm
- zone of inhibition at 25 µg/mL (Bacillus subtilis [9]): 10.4 mm
- zone of inhibition at 25 µg/mL (Aspergillus niger [10]): 13 mm
- zone of inhibition at 25 µg/mL (Staphylococcus aureus [11]): 6.29 mm
- zone of inhibition at 25 µg/mL (Escherichia coli [12]): 5.86 mm
- zone of inhibition at 50 µg/mL (Bacillus subtilis [13]): 12.9 mm
- IC50 [14]: 83 µg/mL (≈ 315 µM)
- Time (Metaphire posthuma [15]): 45.24 min
- Time (Metaphire posthuma [16]): 42.34 min
- IC50 [17]: 72 µg/mL (≈ 273 µM)
- zone of inhibition at 50 µg/mL (Candida albicans [18]): 13.8 mm
- zone of inhibition at 25 µg/mL (Candida albicans [19]): 10.6 mm
- zone of inhibition at 100 µg/mL (Staphylococcus aureus [20]): 11.1 mm
- Time (Metaphire posthuma [21]): 33.35 min
- inhibition [22]: 62.1%
- zone of inhibition at 100 µg/mL (Aspergillus niger [23]): 22.6 mm
- IC50 [24]: 87 µg/mL (≈ 330 µM)
- zone of inhibition at 50 µg/mL (Staphylococcus aureus [25]): 8.92 mm
- IC50 [26]: 71 µg/mL (≈ 270 µM)

Compound: CSc1nc(-c2ccco2)c(C#N)c(=O)n1C
- Time (Metaphire posthuma [1]): 42.68 min
- Time (Metaphire posthuma [2]): 55.49 min
- zone of inhibition at 100 µg/mL (Candida albicans [3]): 18.4 mm
- zone of inhibition at 50 µg/mL (Escherichia coli [4]): 6.12 mm
- zone of inhibition at 100 µg/mL (Bacillus subtilis [5]): 15.6 mm
- Time (Metaphire posthuma [6]): 36.59 min
- zone of inhibition at 50 µg/mL (Aspergillus niger [7]): 15.9 mm
- zone of inhibition at 100 µg/mL (Escherichia coli [8]): 7.82 mm
- zone of inhibition at 25 µg/mL (Bacillus subtilis [9]): 11.1 mm
- zone of inhibition at 25 µg/mL (Aspergillus niger [10]): 12.3 mm
- zone of inhibition at 25 µg/mL (Staphylococcus aureus [11]): 7.06 mm
- zone of inhibition at 25 µg/mL (Escherichia coli [12]): 5.74 mm
- zone of inhibition at 50 µg/mL (Bacillus subtilis [13]): 12.2 mm
- IC50 [14]: 90 µg/mL (≈ 364 µM)
- Time (Metaphire posthuma [15]): 60.18 min
- Time (Metaphire posthuma [16]): 53.98 min
- IC50 [17]: 79 µg/mL (≈ 319 µM)
- zone of inhibition at 50 µg/mL (Candida albicans [18]): 16.8 mm
- zone of inhibition at 25 µg/mL (Candida albicans [19]): 13 mm
- zone of inhibition at 100 µg/mL (Staphylococcus aureus [20]): 12.6 mm
- Time (Metaphire posthuma [21]): 32.55 min
- inhibition [22]: 57.2%
- zone of inhibition at 100 µg/mL (Aspergillus niger [23]): 23.5 mm
- IC50 [24]: 108 µg/mL (≈ 437 µM)
- zone of inhibition at 50 µg/mL (Staphylococcus aureus [25]): 9.12 mm
- IC50 [26]: 68 µg/mL (≈ 275 µM)

Compound: CSc1nc(-c2ccc(N(C)C)cc2)c(C#N)c(=O)n1C
- Time (Metaphire posthuma [1]): 35.25 min
- Time (Metaphire posthuma [2]): 55.59 min
- zone of inhibition at 100 µg/mL (Candida albicans [3]): 17.9 mm
- zone of inhibition at 100 µg/mL (Bacillus subtilis [5]): 20.3 mm
- Time (Metaphire posthuma [6]): 44.52 min
- zone of inhibition at 50 µg/mL (Aspergillus niger [7]): 14.5 mm
- zone of inhibition at 25 µg/mL (Bacillus subtilis [9]): 10.3 mm
- zone of inhibition at 50 µg/mL (Pseudomonas aeruginosa [27]): 8.52 mm
- zone of inhibition at 25 µg/mL (Aspergillus niger [10]): 11.1 mm
- zone of inhibition at 25 µg/mL (Staphylococcus aureus [11]): 6.38 mm
- zone of inhibition at 50 µg/mL (Bacillus subtilis [13]): 13.9 mm
- IC50 [14]: 98 µg/mL (≈ 326 µM)
- Time (Metaphire posthuma [15]): 47.57 min
- Time (Metaphire posthuma [16]): 54.1 min
- IC50 [17]: 84 µg/mL (≈ 280 µM)
- zone of inhibition at 50 µg/mL (Candida albicans [18]): 14.4 mm
- zone of inhibition at 25 µg/mL (Candida albicans [19]): 11.8 mm
- zone of inhibition at 100 µg/mL (Staphylococcus aureus [20]): 9.38 mm
- Time (Metaphire posthuma [21]): 40.22 min
- inhibition [22]: 19.3%
- zone of inhibition at 100 µg/mL (Aspergillus niger [23]): 19.7 mm
- IC50 [24]: 93 µg/mL (≈ 310 µM)
- zone of inhibition at 50 µg/mL (Staphylococcus aureus [25]): 8.25 mm
- zone of inhibition at 100 µg/mL (Pseudomonas aeruginosa [28]): 10.6 mm
- zone of inhibition at 25 µg/mL (Pseudomonas aeruginosa [29]): 6.06 mm
- IC50 [26]: 78 µg/mL (≈ 260 µM)

Compound: CN[C@@H]1[C@H](O[C@H]2[C@H](O[C@H]3[C@H](O)[C@@H](O)[C@H](N=C(N)N)[C@@H](O)[C@@H]3N=C(N)N)O[C@@H](C)[C@]2(O)C=O)O[C@@H](CO)[C@H](O)[C@H]1O [STREPTOMYCIN]
- zone of inhibition at 50 µg/mL (Escherichia coli [4]): 21.1 mm
- zone of inhibition at 100 µg/mL (Bacillus subtilis [5]): 31.8 mm
- zone of inhibition at 100 µg/mL (Escherichia coli [8]): 28.7 mm
- zone of inhibition at 25 µg/mL (Bacillus subtilis [9]): 15.1 mm
- zone of inhibition at 50 µg/mL (Pseudomonas aeruginosa [27]): 18.7 mm
- zone of inhibition at 25 µg/mL (Staphylococcus aureus [11]): 15.4 mm
- zone of inhibition at 25 µg/mL (Escherichia coli [12]): 15.8 mm
- zone of inhibition at 50 µg/mL (Bacillus subtilis [13]): 20.2 mm
- zone of inhibition at 100 µg/mL (Staphylococcus aureus [20]): 29.5 mm
- zone of inhibition at 50 µg/mL (Staphylococcus aureus [25]): 22.4 mm
- zone of inhibition at 100 µg/mL (Pseudomonas aeruginosa [28]): 30.3 mm
- zone of inhibition at 25 µg/mL (Pseudomonas aeruginosa [29]): 13.4 mm
